The text below walks through data of PMC7041979 (The Journal of Veterinary Medical Science, 2019).

The format of series [1] is in vitro ADME, rat. As to conditions: for detection of ZON metabolite in mucosal and serosal buffers: LC-MS/MS. In outline: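 Everted 10 cm segments from male, nonpregnant female and gestation day 18–19 pregnant Sprague-Dawley rats: three small-intestine parts plus distal colon. Krebs Ringer bicarbonate, pH 7.4, 95% O₂/5% CO₂, 37°C. Mucosal 25 ml; serosal 25 ml circulated at 5 ml/min. Test compound 10 µM mucosal; both sides sampled 0–60 min. Negative-ESI LC-MS/MS against bile-derived glucuronide standards; mean ± S.D., six experiments.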

Another series has as its system cell viability. As to conditions: 10 µM, in vitro; cited from earlier work.
The conditions of series [2]: after oral exposure, estimated; cited from earlier work.
The next series deals with estrogenic activity. As to conditions: cited from earlier work.
[3] abbreviates: ZON 10 µM, 60 min, female colon.
The mark [4] stands for this setting: ZON 10 µM, 60 min, female proximal intestine.
Where [5] appears, read: ZON 10 µM, 60 min, pregnant female proximal intestine.

As to `C[C@H]1CCCC(=O)CCCCCc2cc(O)cc(O)c2C(=O)O1` [ZAN, Zearalanone], the “detection of ZON metabolite in mucosal and serosal buffers” value (shortened to “detection of ZON metabolite”) in series [1] (ZON 10 µM, 60 min) is recorded as “too low to quantify”.
Take `C[C@H]1CCCC(=O)CCC/C=C/c2cc(O)cc(O)c2C(=O)O1` [ZON, Zearalenone]: the “effect on cell viability” value with cell viability was “not to affect cell viability”. The ZON uptake in series [2] was 80–85%. Also, the “rate of disappearance of ZON from the mucosal compartment” value in series [1] (ZON 10 µM in mucosal buffer, all segments) was in the range of 100 to 200 nmol/h. The “amount of ZON transported from the mucosal side to the serosal side” value in series [1] (ZON 10 µM, 60 min incubation, distal colon (highest)) is recorded as “approximately 2 nmol”. In series [1] (both, rat, pH 7.4), this compound showed a recovery at 60 min, 10 µM of over 80%.
As for `CC1CCCC(=O)CCCC=Cc2cc(OC3OC(C(=O)O)C(O)C(O)C3O)cc(OC3OC(C(=O)O)C(O)C(O)C3O)c2C(=O)O1` (stereo not drawn) [zearalenone diglucuronide, Zearalenone diglucuronide], in series [1] (ZON 10 µM, 60 min), the “detection of ZON metabolite” value is given as “too low to quantify”.
As to `C[C@H]1CCC[C@H](O)CCC/C=C/c2cc(O)cc(O)c2C(=O)O1` [α-ZOL, α-Zearalenol], the “estrogenic activity relative to ZON” value in the series with estrogenic activity is given as “three times more potent”. Besides, in series [1] (ZON 10 µM, 60 min), the “α-ZOL transport to the mucosal side relative to transport to the serosal side” value is reported as “approximately 6 times”. The same compound came in with a α-ZOL mucosal excretion in series [1] (ZON 10 µM, 60 min, at most, over all segments) of at most 0.3 nmol. Moreover, the “α-ZOL transport to the serosal side, maximum” value in series [1] (ZON 10 µM, 60 min, colon) is “approximately 0.05 nmol”.
Regarding `C[C@H]1CCC[C@@H](O)CCC/C=C/c2cc(O[C@@H]3O[C@H](C(=O)O)[C@@H](O)[C@H](O)[C@H]3O)cc(O)c2C(=O)O1` [α-ZOL-GA, α-Zearalenol glucuronide], in series [1] (setting [3]), the “α-ZOL-GA mucosal excretion, minimum” value came to 20.09 nmol. Besides, in series [1] (setting [4]), the “α-ZOL-GA serosal transport, minimum” value is given as 2.84 nmol. In series [1] (ZON 10 µM, 60 min, pregnant female colon), the “α-ZOL-GA serosal transport, maximum” value is recorded as 36.15 nmol. In series [1] (setting [5]), the “α-ZOL-GA mucosal excretion, maximum” value worked out at 60.02 nmol.
`C[C@H]1CCC[C@H](O)CCC/C=C/c2cc(O[C@@H]3O[C@H](C(=O)O)[C@@H](O)[C@H](O)[C@H]3O)cc(O)c2C(=O)O1` [β-ZOL-GA, β-Zearalenol glucuronide]: the “detection of ZON metabolite” value in series [1] (ZON 10 µM, 60 min) is reported as “too low to quantify”.
Turning to Zearalenone glucuronide [ZON-GA], in series [1] (setting [3]), the “ZON-GA mucosal excretion, minimum” value was determined as 22.55 nmol and the “ZON-GA serosal transport, maximum” value turned out to be 49.94 nmol. Further, the “ZON-GA serosal transport, minimum” value in series [1] (setting [4]) was 1.64 nmol. In series [1] (setting [5]), the “ZON-GA mucosal excretion, maximum” value stood at 85.39 nmol.
As to β-Zearalenol [β-ZOL], the “detection of ZON metabolite” value in series [1] (ZON 10 µM, 60 min) is reported as “too low to quantify”.
